Target: Gag-Pol polyprotein (Rous sarcoma virus (strain Prague C) (RSV-PrC), UniProt P03354)
Test: Inhibition of rous sarcoma virus (RSV) Integrase.
How it was run: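 His-tagged RSV integrase catalytic core expressed in E. coli BL21(DE3) (IPTG 1 mM, 3 h, 37 °C) and purified on Ni-NTA. Disintegration assay used 0.5 pmol 5′-32P-labeled annealed DRSV oligonucleotide with 2 pmol core in Tris buffer pH 7.2 for 1 h at 37 °C. Products were resolved on a 15% denaturing polyacrylamide gel and quantified by phosphorimager. IC50 is the concentration halving activity.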

Gag-Pol polyprotein, sequence (P03354 1281-1567 limits assumed): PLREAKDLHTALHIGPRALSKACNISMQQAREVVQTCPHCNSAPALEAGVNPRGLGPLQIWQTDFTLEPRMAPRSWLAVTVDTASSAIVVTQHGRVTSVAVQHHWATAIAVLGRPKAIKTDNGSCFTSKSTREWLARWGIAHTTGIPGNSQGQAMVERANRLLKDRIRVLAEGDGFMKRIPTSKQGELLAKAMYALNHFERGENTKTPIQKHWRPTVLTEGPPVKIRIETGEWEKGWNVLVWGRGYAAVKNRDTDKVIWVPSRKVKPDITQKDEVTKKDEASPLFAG

| Structure (SMILES) | IC50 |
| --- | --- |
| Oc1ccc(/C=C/c2ccc3cccc(O)c3n2)cc1O | 65.1 µM |
| N#Cc1ccc2ccc(/C=C/c3ccc(O)c(O)c3)nc2c1O | 38 µM |
| Nc1cccc2ccc(/C=C/c3ccc(O)c(O)c3)nc12 | > 100 µM |
| Oc1cccc2ccc(/C=C/c3ccccc3)nc12 | > 100 µM |
| O=[N+]([O-])c1cccc2ccc(/C=C/c3ccc(O)c(O)c3)nc12 | > 100 µM |
| O=C(O)c1ccc2ccc(/C=C/c3ccc(O)cc3O)nc2c1O | 38.3 µM |
| CC(=O)Oc1ccc(/C=C/c2ccc3cccc(OC(C)=O)c3n2)cc1OC(C)=O | > 100 µM |
| CC(=O)Oc1cccc2ccc(/C=C/c3ccccc3)nc12 | > 100 µM |
| Cc1ccc2cccc(OC(=O)/C=C/c3ccc(O)c(O)c3)c2n1 | > 100 µM |

Stronger by IC50, values ahead:

| IC50 | Structure (SMILES) |
| --- | --- |
| 7.4 µM | O=C(O)c1cc(/C=C/c2ccc3ccc(C(=O)O)c(O)c3n2)ccc1O |
| 20.9 µM | O=C(O)c1ccc2ccc(/C=C/c3ccc(O)cc3)nc2c1O |
| 2.1 µM | O=C(O)c1ccc2ccc(/C=C/c3cc(O)c(O)c(O)c3)nc2c1O |
| 2.3 µM | O=C(O)c1ccc2ccc(/C=C/c3ccc(O)c(O)c3)nc2c1O |
| 10.3 µM | O=C(O)c1ccc2ccc(/C=C/c3ccccc3)nc2c1O |

Target: Human immunodeficiency virus type 1 integrase (Human immunodeficiency virus 1, UniProt Q7ZJM1)
Sequence (Q7ZJM1 whole entry): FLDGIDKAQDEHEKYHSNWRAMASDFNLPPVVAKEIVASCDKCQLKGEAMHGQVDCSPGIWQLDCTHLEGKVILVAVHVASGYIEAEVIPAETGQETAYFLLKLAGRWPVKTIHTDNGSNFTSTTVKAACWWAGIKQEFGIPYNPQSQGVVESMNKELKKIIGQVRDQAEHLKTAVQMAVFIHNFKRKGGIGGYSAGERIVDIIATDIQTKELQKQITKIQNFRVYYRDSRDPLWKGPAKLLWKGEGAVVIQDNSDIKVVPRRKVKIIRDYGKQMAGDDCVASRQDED
Test: Inhibition of human immunodeficiency virus-1 (HIV-1) integrase.
How it was run: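 Disintegration assay with His-tagged HIV-1 integrase catalytic core, expressed in E. coli BL21(DE3) and Ni-NTA purified. Substrate was 0.5 pmol of 5′-32P-labelled, self-annealed DHIV oligonucleotide, reacted with 2 pmol core in Tris buffer pH 7.2 for 1 h at 37 °C. Products were resolved on 15% denaturing polyacrylamide gel and quantified by phosphorimaging. IC50 is the drug concentration halving enzyme activity.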

| Structure (SMILES) | IC50 |
| --- | --- |
| O=C(O)c1ccc2ccc(/C=C/c3ccc(O)cc3O)nc2c1O | 2.5 µM |
